# Measurements published in ChEMBL document CHEMBL4689842, “EUbOPEN Chemogenomics Library wave 1” (2021).
# Test system: HEK-293T
# Assay: Multiplex assay against HEK293T;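 for Population Tubulin-Different-Phenotype (%): share of the cells with healthy nuclei that show this phenotype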
# Assay type: toxicity, cell-based
# Conditions: human
# How it was run: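 Four dyes were applied at seeding to live cells: Hoechst33342, BioTracker Green Microtubule Cytoskeleton Dye, MitoTracker Red and Annexin V Alexa Fluor 680. Imaging after compound addition used a CQ1 microscope at 37°C and 5% CO2. CellPathfinder machine-learning gating then sorted cells into Hoechst high-intensity objects or normal cells, normal cells into healthy, pyknosed or fragmented nuclei, and pyknosed cells into mitotic or apoptotic, with tubulin, mitochondrial-mass and membrane-permeability phenotypes given as per cents of healthy-nucleus cells.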
# [1] = 12 h, 1 µM, compound concentration 1 uM, replicate 1
# [2] = 12 h, 1 µM, compound concentration 1 uM, replicate 2
# [3] = 12 h, 10 µM, compound concentration 10 uM, replicate 1
# [4] = 12 h, 10 µM, compound concentration 10 uM, replicate 2
# [5] = 24 h, 1 µM, compound concentration 1 uM, replicate 1
# [6] = 24 h, 1 µM, compound concentration 1 uM, replicate 2
# [7] = 24 h, 10 µM, compound concentration 10 uM, replicate 1
# [8] = 24 h, 10 µM, compound concentration 10 uM, replicate 2
# [9] = 48 h, 1 µM, compound concentration 1 uM, replicate 1
# [10] = 48 h, 1 µM, compound concentration 1 uM, replicate 2
# [11] = 48 h, 10 µM, compound concentration 10 uM, replicate 1
# [12] = 48 h, 10 µM, compound concentration 10 uM, replicate 2
structure (smiles),measurement,setting,value
C=CC(=O)Nc1ccc2ncnc(Nc3ccc(OCc4cccc(F)c4)c(Cl)c3)c2c1.Cc1ccc(S(=O)(=O)O)cc1,Population Apoptotic (%),[1],52%
same,Population Fragmented Nuclei (%),[1],11%
same,Population Healthy Nuclei (%),[1],38%
same,Population Hoechst High Intensity Objects (%),[1],11%
same,Population Mitochondria Different-Phenotype (%),[1],75%
same,Population Mitotic Cells (%),[1],47%
same,Population Normal (%),[1],88%
same,Population Pyknosed Nuclei (%),[1],49%
same,Population Tubulin-Different-Phenotype (%),[1],39%
same,Total Cell Count,[1],304
same,Population Apoptotic (%),[2],11%
same,Population Fragmented Nuclei (%),[2],6%
same,Population Healthy Nuclei (%),[2],45%
same,Population Hoechst High Intensity Objects (%),[2],2%
same,Population Membrane Permeable-Phenotype (%),[2],5%
same,Population Mitochondria Different-Phenotype (%),[2],26%
same,Population Mitotic Cells (%),[2],88%
same,Population Normal (%),[2],97%
same,Population Pyknosed Nuclei (%),[2],47%
same,Population Tubulin-Different-Phenotype (%),[2],24%
same,Total Cell Count,[2],226
same,Population Apoptotic (%),[3],51%
same,Population Fragmented Nuclei (%),[3],10%
same,Population Healthy Nuclei (%),[3],38%
same,Population Hoechst High Intensity Objects (%),[3],12%
same,Population Membrane Permeable-Phenotype (%),[3],2%
same,Population Mitochondria Different-Phenotype (%),[3],82%
same,Population Mitotic Cells (%),[3],48%
same,Population Normal (%),[3],87%
same,Population Pyknosed Nuclei (%),[3],51%
same,Population Tubulin-Different-Phenotype (%),[3],44%
same,Total Cell Count,[3],267
same,Population Apoptotic (%),[4],49%
same,Population Fragmented Nuclei (%),[4],22%
same,Population Healthy Nuclei (%),[4],21%
same,Population Hoechst High Intensity Objects (%),[4],8%
same,Population Membrane Permeable-Phenotype (%),[4],0%
same,Population Mitochondria Different-Phenotype (%),[4],27%
same,Population Mitotic Cells (%),[4],50%
same,Population Normal (%),[4],91%
same,Population Pyknosed Nuclei (%),[4],56%
same,Population Tubulin-Different-Phenotype (%),[4],27%
same,Total Cell Count,[4],184
same,Population Apoptotic (%),[5],45%
same,Population Fragmented Nuclei (%),[5],11%
same,Population Healthy Nuclei (%),[5],41%
same,Population Hoechst High Intensity Objects (%),[5],15%
same,Population Membrane Permeable-Phenotype (%),[5],3%
same,Population Mitochondria Different-Phenotype (%),[5],61%
same,Population Mitotic Cells (%),[5],54%
same,Population Normal (%),[5],84%
same,Population Pyknosed Nuclei (%),[5],47%
same,Population Tubulin-Different-Phenotype (%),[5],39%
same,Total Cell Count,[5],351
same,Population Apoptotic (%),[6],16%
same,Population Fragmented Nuclei (%),[6],7%
same,Population Healthy Nuclei (%),[6],63%
same,Population Hoechst High Intensity Objects (%),[6],2%
same,Population Membrane Permeable-Phenotype (%),[6],10%
same,Population Mitochondria Different-Phenotype (%),[6],19%
same,Population Mitotic Cells (%),[6],83%
same,Population Normal (%),[6],97%
same,Population Pyknosed Nuclei (%),[6],28%
same,Population Tubulin-Different-Phenotype (%),[6],30%
same,Total Cell Count,[6],279
same,Population Apoptotic (%),[7],56%
same,Population Fragmented Nuclei (%),[7],11%
same,Population Healthy Nuclei (%),[7],41%
same,Population Hoechst High Intensity Objects (%),[7],16%
same,Population Mitochondria Different-Phenotype (%),[7],78%
same,Population Mitotic Cells (%),[7],43%
same,Population Normal (%),[7],83%
same,Population Pyknosed Nuclei (%),[7],47%
same,Population Tubulin-Different-Phenotype (%),[7],48%
same,Total Cell Count,[7],262
same,Population Apoptotic (%),[8],48%
same,Population Fragmented Nuclei (%),[8],17%
same,Population Healthy Nuclei (%),[8],30%
same,Population Hoechst High Intensity Objects (%),[8],9%
same,Population Membrane Permeable-Phenotype (%),[8],2%
same,Population Mitochondria Different-Phenotype (%),[8],50%
same,Population Mitotic Cells (%),[8],51%
same,Population Normal (%),[8],90%
same,Population Pyknosed Nuclei (%),[8],52%
same,Population Tubulin-Different-Phenotype (%),[8],45%
same,Total Cell Count,[8],161
same,Population Apoptotic (%),[9],44%
same,Population Fragmented Nuclei (%),[9],15%
same,Population Healthy Nuclei (%),[9],47%
same,Population Hoechst High Intensity Objects (%),[9],13%
same,Population Membrane Permeable-Phenotype (%),[9],4%
same,Population Mitochondria Different-Phenotype (%),[9],32%
same,Population Mitotic Cells (%),[9],55%
same,Population Normal (%),[9],86%
same,Population Pyknosed Nuclei (%),[9],37%
same,Population Tubulin-Different-Phenotype (%),[9],32%
same,Total Cell Count,[9],430
same,Population Apoptotic (%),[10],4%
same,Population Fragmented Nuclei (%),[10],6%
same,Population Healthy Nuclei (%),[10],83%
same,Population Hoechst High Intensity Objects (%),[10],2%
same,Population Membrane Permeable-Phenotype (%),[10],11%
same,Population Mitochondria Different-Phenotype (%),[10],4%
same,Population Mitotic Cells (%),[10],96%
same,Population Normal (%),[10],97%
same,Population Pyknosed Nuclei (%),[10],10%
same,Population Tubulin-Different-Phenotype (%),[10],23%
same,Total Cell Count,[10],512
same,Population Apoptotic (%),[11],51%
same,Population Fragmented Nuclei (%),[11],16%
same,Population Healthy Nuclei (%),[11],48%
same,Population Hoechst High Intensity Objects (%),[11],12%
same,Population Membrane Permeable-Phenotype (%),[11],5%
same,Population Mitochondria Different-Phenotype (%),[11],46%
same,Population Mitotic Cells (%),[11],48%
same,Population Normal (%),[11],87%
same,Population Pyknosed Nuclei (%),[11],35%
same,Population Tubulin-Different-Phenotype (%),[11],38%
same,Total Cell Count,[11],339
same,Population Apoptotic (%),[12],60%
same,Population Fragmented Nuclei (%),[12],13%
same,Population Healthy Nuclei (%),[12],53%
same,Population Hoechst High Intensity Objects (%),[12],10%
same,Population Membrane Permeable-Phenotype (%),[12],8%
same,Population Mitochondria Different-Phenotype (%),[12],22%
same,Population Mitotic Cells (%),[12],40%
same,Population Normal (%),[12],89%
same,Population Pyknosed Nuclei (%),[12],32%
same,Population Tubulin-Different-Phenotype (%),[12],46%
same,Total Cell Count,[12],187
CN1CCN(c2ccc(OC(F)(F)F)c(Nc3ncc4c(n3)-c3c(c(C(N)=O)nn3CCO)CC4)c2)CC1 [ONVANSERTIB],Population Apoptotic (%),[1],68%
same,Population Fragmented Nuclei (%),[1],13%
same,Population Healthy Nuclei (%),[1],36%
same,Population Hoechst High Intensity Objects (%),[1],16%
same,Population Membrane Permeable-Phenotype (%),[1],6%
same,Population Mitochondria Different-Phenotype (%),[1],83%
same,Population Mitotic Cells (%),[1],31%
same,Population Normal (%),[1],83%
same,Population Pyknosed Nuclei (%),[1],50%
same,Population Tubulin-Different-Phenotype (%),[1],39%
same,Total Cell Count,[1],216
same,Population Apoptotic (%),[2],21%
same,Population Fragmented Nuclei (%),[2],11%
same,Population Healthy Nuclei (%),[2],23%
same,Population Hoechst High Intensity Objects (%),[2],5%
same,Population Membrane Permeable-Phenotype (%),[2],0%
same,Population Mitochondria Different-Phenotype (%),[2],32%
same,Population Mitotic Cells (%),[2],78%
same,Population Normal (%),[2],94%
same,Population Pyknosed Nuclei (%),[2],65%
same,Population Tubulin-Different-Phenotype (%),[2],24%
same,Total Cell Count,[2],113
same,Population Apoptotic (%),[3],67%
same,Population Fragmented Nuclei (%),[3],8%
same,Population Healthy Nuclei (%),[3],41%
same,Population Hoechst High Intensity Objects (%),[3],12%
same,Population Mitochondria Different-Phenotype (%),[3],98%
same,Population Mitotic Cells (%),[3],32%
same,Population Normal (%),[3],87%
same,Population Pyknosed Nuclei (%),[3],49%
same,Population Tubulin-Different-Phenotype (%),[3],96%
same,Total Cell Count,[3],269
same,Population Apoptotic (%),[4],31%
same,Population Fragmented Nuclei (%),[4],5%
same,Population Healthy Nuclei (%),[4],30%
same,Population Hoechst High Intensity Objects (%),[4],2%
same,Population Membrane Permeable-Phenotype (%),[4],1%
same,Population Mitochondria Different-Phenotype (%),[4],82%
same,Population Mitotic Cells (%),[4],68%
same,Population Normal (%),[4],97%
same,Population Pyknosed Nuclei (%),[4],64%
same,Population Tubulin-Different-Phenotype (%),[4],81%
same,Total Cell Count,[4],234
same,Population Apoptotic (%),[5],60%
same,Population Fragmented Nuclei (%),[5],16%
same,Population Healthy Nuclei (%),[5],23%
same,Population Hoechst High Intensity Objects (%),[5],14%
same,Population Membrane Permeable-Phenotype (%),[5],9%
same,Population Mitochondria Different-Phenotype (%),[5],83%
same,Population Mitotic Cells (%),[5],39%
same,Population Normal (%),[5],85%
same,Population Pyknosed Nuclei (%),[5],60%
same,Population Tubulin-Different-Phenotype (%),[5],67%
same,Total Cell Count,[5],211
same,Population Apoptotic (%),[6],15%
same,Population Fragmented Nuclei (%),[6],11%
same,Population Healthy Nuclei (%),[6],26%
same,Population Hoechst High Intensity Objects (%),[6],9%
same,Population Membrane Permeable-Phenotype (%),[6],0%
same,Population Mitochondria Different-Phenotype (%),[6],68%
same,Population Mitotic Cells (%),[6],84%
same,Population Normal (%),[6],90%
same,Population Pyknosed Nuclei (%),[6],62%
same,Population Tubulin-Different-Phenotype (%),[6],62%
same,Total Cell Count,[6],122
same,Population Apoptotic (%),[7],55%
same,Population Fragmented Nuclei (%),[7],7%
same,Population Healthy Nuclei (%),[7],41%
same,Population Hoechst High Intensity Objects (%),[7],15%
same,Population Membrane Permeable-Phenotype (%),[7],2%
same,Population Mitochondria Different-Phenotype (%),[7],95%
same,Population Mitotic Cells (%),[7],44%
same,Population Normal (%),[7],84%
same,Population Pyknosed Nuclei (%),[7],50%
same,Population Tubulin-Different-Phenotype (%),[7],90%
same,Total Cell Count,[7],303
same,Population Apoptotic (%),[8],42%
same,Population Fragmented Nuclei (%),[8],5%
same,Population Healthy Nuclei (%),[8],39%
same,Population Hoechst High Intensity Objects (%),[8],4%
same,Population Membrane Permeable-Phenotype (%),[8],4%
same,Population Mitochondria Different-Phenotype (%),[8],83%
same,Population Mitotic Cells (%),[8],57%
same,Population Normal (%),[8],95%
same,Population Pyknosed Nuclei (%),[8],54%
same,Population Tubulin-Different-Phenotype (%),[8],83%
same,Total Cell Count,[8],256
same,Population Apoptotic (%),[9],57%
same,Population Fragmented Nuclei (%),[9],20%
same,Population Healthy Nuclei (%),[9],18%
same,Population Hoechst High Intensity Objects (%),[9],20%
same,Population Membrane Permeable-Phenotype (%),[9],0%
same,Population Mitochondria Different-Phenotype (%),[9],59%
same,Population Mitotic Cells (%),[9],42%
same,Population Normal (%),[9],79%
same,Population Pyknosed Nuclei (%),[9],60%
same,Population Tubulin-Different-Phenotype (%),[9],43%
same,Total Cell Count,[9],213
same,Population Apoptotic (%),[10],36%
same,Population Fragmented Nuclei (%),[10],12%
same,Population Healthy Nuclei (%),[10],45%
same,Population Hoechst High Intensity Objects (%),[10],8%
same,Population Membrane Permeable-Phenotype (%),[10],6%
same,Population Mitochondria Different-Phenotype (%),[10],30%
same,Population Mitotic Cells (%),[10],63%
same,Population Normal (%),[10],91%
same,Population Pyknosed Nuclei (%),[10],42%
same,Population Tubulin-Different-Phenotype (%),[10],59%
same,Total Cell Count,[10],118
same,Population Apoptotic (%),[11],64%
same,Population Fragmented Nuclei (%),[11],14%
same,Population Healthy Nuclei (%),[11],29%
same,Population Hoechst High Intensity Objects (%),[11],14%
same,Population Membrane Permeable-Phenotype (%),[11],2%
same,Population Mitochondria Different-Phenotype (%),[11],95%
same,Population Mitotic Cells (%),[11],35%
same,Population Normal (%),[11],85%
same,Population Pyknosed Nuclei (%),[11],55%
same,Population Tubulin-Different-Phenotype (%),[11],89%
same,Total Cell Count,[11],267
same,Population Apoptotic (%),[12],51%
same,Population Fragmented Nuclei (%),[12],6%
same,Population Healthy Nuclei (%),[12],42%
same,Population Hoechst High Intensity Objects (%),[12],6%
same,Population Mitochondria Different-Phenotype (%),[12],78%
same,Population Mitotic Cells (%),[12],48%
same,Population Normal (%),[12],93%
same,Population Pyknosed Nuclei (%),[12],51%
same,Population Tubulin-Different-Phenotype (%),[12],84%
same,Total Cell Count,[12],246
